Source: PubChem (several laboratories)
Sampled rows, rich in hits. Any-hit rate of the full collection: about 2.5%.
SR-BI HDL uptake = inhibitors of mouse SR-BI mediated HDL lipid uptake | Q61009 | ldlA[mSR-BI] CHO cells, DiI-HDL uptake fluorescence, 3 h | inhibition, % at 12.5 µM | actives 0.96% (n = 320,000) | AID 488896;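 active = mean replicate inhibition of at least 70% and a set share of replicates each scoring 70 or more; inconclusive = meets just one of the two criteria; inactive = fails both criteria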
Target sequence (Q61009 whole entry, looked up): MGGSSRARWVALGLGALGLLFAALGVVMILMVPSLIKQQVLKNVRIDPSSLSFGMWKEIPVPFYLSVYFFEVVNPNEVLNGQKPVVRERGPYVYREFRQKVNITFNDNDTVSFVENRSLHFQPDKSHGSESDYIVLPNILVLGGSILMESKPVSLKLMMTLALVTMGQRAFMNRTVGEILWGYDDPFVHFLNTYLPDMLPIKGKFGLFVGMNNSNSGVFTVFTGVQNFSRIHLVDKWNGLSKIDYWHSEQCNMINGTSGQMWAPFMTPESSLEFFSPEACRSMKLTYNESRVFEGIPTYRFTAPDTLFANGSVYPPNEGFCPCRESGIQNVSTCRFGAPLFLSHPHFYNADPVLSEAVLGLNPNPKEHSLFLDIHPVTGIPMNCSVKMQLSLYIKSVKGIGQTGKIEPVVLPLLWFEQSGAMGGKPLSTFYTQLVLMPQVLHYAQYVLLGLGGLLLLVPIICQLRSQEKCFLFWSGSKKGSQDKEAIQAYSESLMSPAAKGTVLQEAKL
SMARCA2 activ = increases SMARCA2 function in MMTV reporter cells | MG213 cells, MMTV-luciferase reporter, dexamethasone, overnight | activation, % at 9.1 µM | actives 1% (n = 370,000); in the data active = activation above about 7.8%
H9c2 TAG inh = triacylglycerol accumulation inhibition. H9c2 cells, Nile Red lipid (TAG) fluorescence; cells loaded with 200 µM oleic acid. inhibition, % at 12.5 µM. actives 0.66% (n = 230,000);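 active = pattern-corrected inhibition of lipid staining of at least 50% with the nuclear-stain viability signal not falling by more than 50%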
SR-BI uptake up = activators of SR-BI mediated HDL lipid uptake | activation, % at 12.5 µM | actives 0.096% (n = 320,000) | CHO ldlA[mSR-BI] cells, DiI-HDL uptake fluorescence, 3 h; 100 = double the neutral-control signal;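 active = mean replicate activation of at least 60% and every replicate at or above 60%; inconclusive = mean or all-replicate condition met, but not both; inactive = mean below 60% and not all replicates reaching 60%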
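System: CHO ldlA[mSR-BI] cells / Medium: HEPES-buffered (25 mM, pH 7.4) F12 plus 0.5% BSA / Probe or stimulus: labelled HDL, 10 µg/mL / Doses: single compound concentration, delivered by pin transfer / Schedule: 3 h, 37 °C / Measured by: DiI fluorescence, bottom read / Measure: cell-associated DiI fluorescence as measure of HDL uptake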
Vif imaging = HIV Vif inhibition; actives 0.35% (n = 340,000); inhibition, % at 7.49 µM; HEK293T cells, Vif self-association by quenched fluorescence, imaging, 24 h; AID 602346; in the data active = inhibition above about 50%, passing the limit was not always enough; inconclusive = no clear call, values can overlap the other calls; inactive = below about 31%
DiI quench = quenches DiI-HDL fluorescence, an SR-BI assay artifact. cell-free DiI-HDL fluorescence quenching, 30 min. actives 20% (n = 470). AC50, µM (series often up to 35 µM). AID 540326. shares compounds with SR-BI HDL uptake;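 active = quenching, a falling signal, with AC50 below a set limit tied to the top valid dose, actives reach about 32 µM in these data; inconclusive = no clear call, values can overlap the other calls; inactive = rising signal, and the rest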
A number is an active result; . = inactive; ? = inconclusive; / = no result shown.

SMILES	SR-BI HDL uptake	SMARCA2 activ	H9c2 TAG inh	SR-BI uptake up	Vif imaging	others
CCOC(=O)c1c(C(=O)OCC)c(C)n(CCc2ccc(OC)c(OC)c2)c1C	.	.	/	.	.
CC(NC(=O)CCSCCC(=O)NC(C)c1ccccc1)c1ccccc1 (stereo not given)	.	.	.	.	.
O=C(COC(=O)c1cc([N+](=O)[O-])ccc1N1CCOCC1)c1ccc(F)cc1	84.0	.	.	.	.
CCOc1ccc(Nc2nc(N)nc(CCl)n2)cc1	.	.	72	.	?
CCOC(=O)C1CCN(C(=O)Cn2nc(C)n3nc(-c4ccc(OC)cc4)cc3c2=O)CC1	.	.	/	.	.	DiI quench=.
CC(=O)N1CCN(c2ccc(NC(=O)c3ccc([N+](=O)[O-])o3)cc2Cl)CC1	/	.	/	/	57
C[C@@H]1ON(C)[C@H]2C[C@H]3c4[nH]c5c(-c6cccc(F)c6)cccc5c4CCN3C(=O)[C@@H]12	/	.	/	/	/
CN1CCN(C(=O)CCN2C(=O)S/C(=C/c3ccc(Cl)cc3)C2=O)CC1	.	.	.	.	.
CCCn1c(N)c(C(=O)COC(=O)CNC(=O)c2ccccc2OCC)c(=O)[nH]c1=O	.	.	.	.	.
COc1ccccc1/C=N/NC(=O)c1ccc(CN2C(=O)c3cccc4cccc2c34)cc1	89	.	.	.	.
COc1ccccc1NC(=S)N1CCN(C(=O)C2CCCO2)CC1 (stereo not given)	.	.	.	.	64
Cn1nc(C2CC2)cc1NC(=O)C1(C)CCN1C(=O)c1ccccc1CCc1ccccc1 (stereo not given)	/	.	.	/	.
COc1ccc(Nc2nnc(-c3ccccc3)c3ccccc23)cc1C(=O)N1CCCCC1	.	.	/	.	.
CCOC(=O)C1=C(CNCCOc2ccc(OC)cc2)NC(=O)NC1c1ccc2c(c1)OCO2 (stereo not given)	?	.	.	.	.	DiI quench=.
COC(=O)c1[nH]c2cc(OC)ccc2c1NC(=O)c1ccc2c(c1)OCO2	72	.	.	.	.	DiI quench=12µM
COCc1[nH]nc2c1C(c1ccc(Br)cc1)N(c1ccc(OC)cc1)C2=O (stereo not given)	/	.	/	/	/
Cc1ccc(NC(=S)NC(=O)C2CCCC2)cc1C	.	.	.	.	.
CCOC(=O)c1csc(NC(=O)C2CCCN(S(=O)(=O)c3ccc(Br)s3)C2)n1 (stereo not given)	/	.	/	/	/
COc1cccc(C(=O)Nc2nc(-c3ccc(S(=O)(=O)N4CCOCC4)cc3)cs2)c1	.	.	.	.	.
COc1cccc(NC(=S)NC(=O)/C=C/c2ccco2)c1	.	.	.	.	102
Cc1ccc(Nc2nc(N)nc(CSc3nnc(-c4ccncc4)o3)n2)cc1	.	.	.	.	83
N#Cc1ccc(-c2cccs2)nc1SCc1cccnc1	/	.	53	/	.
Cc1cc(C)c(C)c(OCCOCCN2CCN(C)CC2)c1	.	.	/	.	.
COC(=O)[C@]12C[C@H](CC(=O)NCCCN3CCCC3=O)C(=O)N(Cc3ccccc3)C1=C[C@H](C1CCCC1)O[C@@H]2C	/	.	/	/	/
O=C(CSc1nnc(CNC(=O)c2ccccc2)o1)NCCc1ccccc1	.	.	.	.	.
SMILES	SR-BI HDL uptake	SMARCA2 activ	H9c2 TAG inh	SR-BI uptake up	Vif imaging	others
CC(C)C[C@@H](NC(=O)OC(C)(C)C)C(=O)N1O[C@]23C=C[C@]14C[C@@H](O)CC[C@]4(C)C2CC[C@]1(C)[C@@H]([C@H](C)/C=C/[C@H](C)C(C)C)CC[C@H]13 (stereo not given in full)	/	.	/	/	/
Cc1nc(NC(=O)c2ccccc2)sc1-c1csc(NCCc2ccccc2)n1	76.2	.	/	.	.
CCN(CC)c1ccc(/C=N/N=C(N)N)c(O)c1	/	.	.	/	65
COC[C@H]1CCCN1c1cccc2c1S(=O)(=O)N1CC[C@@H](C1)O2	/	.	/	/	/
Cc1ccccc1N(C(=O)c1snc(C(N)=O)c1N)C(C)C(=O)NC1CCCCC1 (stereo not given)	83	.	/	.	.
Cc1ccc(S(=O)(=O)c2cnc(-c3ccccc3)nc2N2CCCCC2)cc1	.	.	.	.	.
O=C(N[C@H](Cc1ccccc1)C(=O)N(CCC1=CCCCC1)CC1CC1)[C@H]1O[C@@H](n2ccc(=O)[nH]c2=O)[C@H](O)[C@@H]1O	/	.	/	/	/
CCCN1C(=O)/C(=C/c2ccco2)SC1=Nc1ccc(OC)cc1	79	/	/	.	.
COC(=O)c1cc2c(c3c4ccccc4n(S(=O)(=O)c4ccccc4)c13)C(=O)N(Cc1ccc(C(F)(F)F)cc1)C2	/	.	/	/	/
CN(C(=O)COC(=O)c1c2c(nc3ccccc13)/C(=C/c1cccc([N+](=O)[O-])c1)CCC2)C1CCS(=O)(=O)C1 (stereo not given)	.	.	.	.	.	DiI quench=.
CCCn1c(=S)[nH]c2cc(C(=O)N3CCN(C(=O)OCC)CC3)ccc2c1=O	.	.	/	.	.
Cn1cccc1[C@]1(O)C(=O)Nc2ccc(F)cc21	/	.	/	/	/
O=C(N/N=C/c1ccccc1OCc1ccccc1)c1cccs1	76	7.9	/	.	.
Cc1ccnc(NC(=O)c2cccc(NC(=O)c3ccc(Cl)cc3)c2)c1	89.1	.	/	.	.
COc1c2c(c(OC)c3c1c(=O)c1ccccc1n3C)OCO2	.	7.9	.	.	.
COC(=O)C1=C(C)N(Cc2ccccc2C(F)(F)F)C(=NCC2CC2)NC1c1ccc(F)cc1 (stereo not given)	/	.	/	/	/
O=C(Nc1sc2c(c1C(=O)NC1CCCCC1)CCC2)c1ccco1	74.7	.	/	.	.
C=CCN1C(=O)c2n[nH]c(COC)c2C1c1ccc(Br)cc1 (stereo not given)	/	.	/	/	/
Cc1cc(NC(=O)c2ccc(C)s2)n(-c2nc3ccccc3[nH]2)n1	72	.	/	.	.
N#Cc1cc2nc(O)c(O)nc2cc1[N+](=O)[O-]	.	.	.	.	51
COc1ccc(NC(=O)c2cc(-c3ccc(OC)c(OC)c3)nc3ccccc23)c(OC)c1	95	.	/	.	.
COc1ccc2c(c1)C(NC(=O)C(F)(F)F)CC21CCCCC1 (stereo not given)	/	.	/	/	/
CCOc1ccc(NC(=O)CSc2nnc(-c3ccncc3)n2CC2CCCO2)cc1 (stereo not given)	.	.	.	.	?
Cc1ccc(S(=O)(=O)NC(=O)ON=Cc2ccc3c(c2)OCO3)cc1	/	.	/	/	/
CCOC(=O)Nc1ccc2c(c1)N(C(=O)C(C)N1CCCC1)c1ccccc1CC2 (stereo not given)	.	/	/	.	.	DiI quench=.
